Source: PubChem BioAssay AID463079 (The Scripps Research Institute Molecular Screening Center, 2010)
The whole screen tested about 330,000 compounds, of which about 2,000 (0.61%) were called active.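 Rule for the calls: active = inhibition above that plate's mean sample inhibition plus 3 SD (cut at about 26% in these data); inactive = the rest.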 The list comes from a sample in which actives are over-represented; it also holds similar structures and randomly drawn compounds.

Experiment: ATP-evoked calcium signal inhibitors, parental CHO, primary screen, counter-screen for OX1R antagonist project, cell-based, fluorescence, Fluo-8 calcium dye (AID 463079);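 note: 0% = ATP-challenged DMSO wells and 100% = DMSO wells without ATP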
Conditions: parental CHO-K1, ATP-induced calcium, Fluo-8 fluorescence; at 5.6 µM; stronger effect = higher value
Procedure, shortened: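 test system = CHO parental line | reagent = ATP stimulus | measured by = intracellular calcium via Fluo-8 no-wash fluorescent dye | control set = ATP and no-ATP DMSO wells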

| SMILES | inhibition |
| --- | --- |
| COc1ccc(/C=C/C(=O)Nc2c(C)nn(C)c2C)cc1COc1ccc(Br)cc1 | 13.3% (inactive) |
| CC(C)(C)c1ccc(SCCc2ccncc2)cc1 | 28.1% (inactive) |
| COc1ccc(C(=O)NC2CC(C)(C)Cc3c2cnn3-c2ccccc2C)o1 (stereo not given) | -22.6% (inactive) |
| CCn1ccnc1CN(C)C(=O)c1cc(COc2ccc(-n3cncn3)cc2)on1 | -9.68% (inactive) |
| Cc1ccc(S(=O)(=O)N2[C@@H](c3cccc(Cl)c3)C(C(=O)O)=CC[C@H]2c2ccc(Cl)c(Cl)c2)cc1 | 36.9% (active) |
| COc1ccc(NS(=O)(=O)c2ccc(NC(=S)NC(=O)CC(C)C)cc2)cc1 | 44.3% (active) |
| Cc1cccc(NC(=O)c2ccc(S(=O)(=O)N(C)c3ccccc3)cc2)n1 | -10.9% (inactive) |
| CC[n+]1cc(C)ccc1/C=C/c1ccc(N(C)C)cc1 | 51.9% (active) |
| CC1CC(C)CN(C(=O)COC(=O)c2ccc3ncsc3c2)C1 (stereo not given) | -8.36% (inactive) |
| CC(=O)Nc1ccc(S(=O)(=O)Oc2ccc(/C=N/N=C3/NC(=O)C(CC(=O)O)S3)cc2)cc1 (stereo not given) | -3.01% (inactive) |
| COc1ccc(CC(NC(C)=O)C(=O)NC2CCN(C(=O)Nc3ccc(C#N)cc3)CC2)cc1OC (stereo not given) | -6.58% (inactive) |
| O=C(N/C(=C\c1ccc(O)cc1)C(=O)N1CCCCC1)c1ccccc1 | -2.82% (inactive) |
| CN(c1ccccc1)c1ccc(/C=c2\s/c(=C(/C#N)C(=O)C(C)(C)C)n(Cc3ccco3)c2=O)cc1 | 47.5% (active) |
| Cc1nc(-c2ccc(F)cc2)c(CC(=O)Nc2cccc(S(=O)(=O)N3CCOCC3)c2)s1 | -17.7% (inactive) |
| CCOC(=O)C1=C(c2ccccc2)N=C2SCC(=O)N2C1c1ccc(O)c(OC)c1 (stereo not given) | -27.1% (inactive) |
| COc1ccc(NS(=O)(=O)c2cc(NC(=O)C3CCCCC3)ccc2N2CCOCC2)cc1 | 5.3% (inactive) |
| COc1ccc(CNc2ncnc3ccccc23)cc1 | 30% (active) |
| COc1cc(NC(=O)CSc2nnc3ccc(-c4ccncc4)nn23)cc(OC)c1 | -9.28% (inactive) |
| Cc1ccc(O/C=C2\OC(=O)c3ccccc32)cc1 | 3.04% (inactive) |
| COc1cccc(CC(=O)OCC(=O)NCc2ccc3c(c2)OCO3)c1 | -4.2% (inactive) |
| CCOC(=O)N1CCN(C(=O)C2CCN(S(=O)(=O)c3cc(Cl)ccc3OCC)CC2)CC1 | -9.79% (inactive) |
| COc1ccc(-n2c(C)cc(C(=O)COC(=O)c3cc(OC)c(OC)cc3NC(=O)c3cccs3)c2C)cc1 | -15.5% (inactive) |
| NC(=O)c1ccc(-c2csnn2)cc1 | -15.6% (inactive) |
| CN(C)S(=O)(=O)c1ccc(Oc2ccc(S(=O)(=O)N(C)C)cc2)cc1 | 53.5% (active) |
| Cc1cc(C)c2nc(SCC(=O)N(C)C3CCS(=O)(=O)C3)cc(C)c2c1 (stereo not given) | -7.05% (inactive) |
| CN(C)C(=O)CCc1ccc2c3c([nH]c2c1)[C@]1(C)[C@@H](C(=O)N2CCOCC2)C[C@H](CC(=O)NCCc2ccccn2)C(=O)N1CC3 | 1.44% (inactive) |
| Cc1nc2ccc(NC(=S)N3CCC(C)CC3)cc2nc1C | -10.7% (inactive) |
| S=C(NCC1COc2ccccc2O1)Nc1ccc(Br)cc1 (stereo not given) | 1.75% (inactive) |

| SMILES | inhibition |
| --- | --- |
| CCOC(=O)Cn1c(=O)oc2cc(S(=O)(=O)N(C)Cc3ccco3)ccc21 | 4.07% (inactive) |
| CC1(C)CC[C@@]2(C(=O)O)C(C1)C1=CCC3[C@@]4(C)CC[C@H](O)C(C)(C)C4CC[C@@]3(C)[C@]1(C)C[C@H]2O (stereo not given in full) | 93.2% (active) |
| CC#CC[N+](C)(C)CCCCCC | -6.39% (inactive) |
| CC(=O)N(O)CCCCCNC(=O)CCC(=O)N(O)CCCCCNC(=O)CCC(=O)N(O)CCCCCNC(=O)CCC(=O)O | -0.82% (inactive) |
| CCOC(=O)N1CCN(C(=O)C2CCN(c3ncnc4c3sc3cccc(F)c34)CC2)CC1 | 37.1% (active) |
| Cc1ccc(NC(=O)CSc2cccc3cccnc23)c(C)c1 | 0.17% (inactive) |
| COCCOC(=O)c1[nH]c2c(c1C)C(=O)CC(c1ccc(OC)cc1)C2 (stereo not given) | -15.7% (inactive) |
| CCOc1ccc(NS(=O)(=O)c2ccc(C)c(C(N)=O)c2)cc1 | -5.42% (inactive) |
| CCOc1ccccc1OCC(=O)Nc1ccccc1C(=O)NC1CC1 | 14.9% (inactive) |
| Cc1cccc(NC(=O)c2cccnc2Cl)n1 | 1.32% (inactive) |
| CC(C)OCCCNc1ncnc2c1[nH]c1ccc(F)cc12 | 58.6% (active) |
| Cc1ccc(S(=O)(=O)Nc2ccc3ncccc3c2)cc1 | 37.3% (active) |
| C/C(=N\NC(=O)c1ccc(CSc2nc(C)cc(C)n2)cc1)C1CCCCC1 | -15.5% (inactive) |
| CCOC(=O)c1ccc(NC(=O)CSc2nnc(COc3ccccc3OC)n2C)cc1 | -24.5% (inactive) |
| CN(C)C(=O)CCc1ccc2c3c([nH]c2c1)[C@]1(CCc2ccccc2)[C@@H](C(=O)N2CCCCC2)C[C@H](CC(=O)NCCC2=CCCCC2)C(=O)N1CC3 | -31.7% (inactive) |
| O=C(O)CSc1c2c(nc3cc(C(=O)Nc4cccc(C(F)(F)F)c4)ccc13)CCCC2 | -7.81% (inactive) |
| Cc1occc(=O)c1OCc1ccc(F)cc1 | -7.75% (inactive) |
| CSc1ccc(S(=O)(=O)NCC(=O)OCC(=O)NC2(C#N)CCCCC2)cc1[N+](=O)[O-] | -8.63% (inactive) |
| O=Cc1c(Cl)cccc1Cl | -9.8% (inactive) |
| O=C(O)CCN1C(=O)CC2(CCCCC2)C1=O | 6.17% (inactive) |
| Cc1ccc(C)c(S(=O)(=O)Nc2cccc(-n3cnnn3)c2)c1 | -1.77% (inactive) |
| CN(C)c1ccc(C=C2C(=O)OC3(CCCC3)OC2=O)cc1 | -4.66% (inactive) |
| Cc1cc(OCCCCOc2ccc(C#N)cc2)ccc1[N+](=O)[O-] | 44.9% (active) |
| CSc1sc(C)cc1C1C(C#N)=C(N)N(c2cccnc2)C2=C1C(=O)CCC2 (stereo not given) | -13.3% (inactive) |
| CCNC(=S)N1CCN(CCN=CC2=C(O)CC(C)(C)CC2=O)CC1 | -4.83% (inactive) |
| NNC(=O)C1CC(O)CN1S(=O)(=O)c1ccc(Cl)cc1 (stereo not given) | -12.3% (inactive) |
| COc1ccc(C(=O)Nc2cc(S(=O)(=O)N3CCCC3)ccc2Cl)cc1 | -15.8% (inactive) |
